# Source: PubChem BioAssay
# The source made the active and inactive calls.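 The calls were made as follows, unless noted: active = inhibition of the reporter signal at or above 50%; inactive = inhibition below 50%.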
# Legend:
# [1] = inhibitors of TNFa-induced NFkB p65 translocation, primary screen, imaging, HUVEC, MLSMR starter and 10KST1 sets (AID 438;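 active = inhibition above 20% together with a positive visual image hit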;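 also: compound added about 3h40 before a 20 min TNFalpha stimulation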;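 as to inhibition: signal is the nuclear over cytoplasmic p65 intensity ratio per well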); settings: HUVEC TNFa-induced p65 nuclear translocation; cell count: measured here: nuclei count (cytotoxicity indicator), at 2.08 µM; inhibition: at 2 µM, stronger effect = higher value, 0% TNFa-plus-vehicle, 100% no-TNFa wells
# [2] = reduction of polyQ htt aggregates in cells – imaging, exon1htt(103Q)mCFP cells, high-content imaging, primary screen (AID 483;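 active = visual image review flags a hit and inhibition of aggregation exceeds 20%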;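 also: compound exposure lasted 3 days before fixation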;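 as to nuclei count: percent of the per-plate median nuclei count of sample wells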); settings: exon1htt(103Q)mCFP cell line, aggregate imaging, at 2 µM; inhibition of aggregation: stronger effect = higher value; nuclei count: measured here: cell count, toxicity
# [3] = endothelial E-selectin expression blockers – imaging, HUVEC, immunofluorescence, MLSMR starter and 10KST1 sets, primary screen (AID 487;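 active = visually confirmed hit in the image check and inhibition above 20%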;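 as to inhibition: signal is fraction of cell area covered by stained E-selectin grains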;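 as to nuclei count: 100% = median nuclei count of all wells on the same plate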); settings: HUVEC TNFalpha-induced E-selectin immunofluorescence imaging, at 2 µM; inhibition: stronger effect = higher value; nuclei count: measured here: cell number, toxicity
# [4] = biological target: Voltage-gated potassium channel subunit beta-2 (Rattus norvegicus) (UniProt P62483); assay: inhibitors of rat Kvbeta2 reductase activity – biochemical, NADPH fluorescence, primary screen (AID 622;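 active = fluorescence slope higher than the sample average by over 3 SD, cut at about -0.22 in these data, passing the limit was not always enough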;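 also: slope of raw intensity against log time taken from 70 to 1610 s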); settings: recombinant KvBeta, 4-cyanobenzaldehyde reduction, at 10 µM, stronger effect = higher value
# Sequence of Voltage-gated potassium channel subunit beta-2 (Rattus norvegicus) (P62483 whole entry, looked up): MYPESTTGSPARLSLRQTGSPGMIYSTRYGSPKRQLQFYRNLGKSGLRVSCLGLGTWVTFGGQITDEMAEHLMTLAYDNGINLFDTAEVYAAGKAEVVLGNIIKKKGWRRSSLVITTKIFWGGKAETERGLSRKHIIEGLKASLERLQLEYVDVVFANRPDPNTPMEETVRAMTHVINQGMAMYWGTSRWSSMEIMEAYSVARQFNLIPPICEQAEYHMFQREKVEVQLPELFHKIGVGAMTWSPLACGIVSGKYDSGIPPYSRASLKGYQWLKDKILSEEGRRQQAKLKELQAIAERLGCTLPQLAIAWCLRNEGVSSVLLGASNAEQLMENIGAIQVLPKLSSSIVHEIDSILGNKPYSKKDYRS
# [5] = biological target: Voltage-gated potassium channel subunit beta-2 (Rattus norvegicus) (UniProt P62483); assay: enhancers of rat Kvbeta2 NADPH turnover – biochemical, NADPH fluorescence, primary screen (AID 623;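 active = NADPH fluorescence slope more negative than the mean of all samples by about 3 SD, 99.7% confidence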;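 also: fluorescence intensity change per second fitted from 20 to 320 s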); settings: Recombinant KvBeta, NADPH fluorescence decrease slope, 10 min; at 10 µM; stronger effect = lower value
# [6] = biological target: Muscarinic acetylcholine receptor M4 (Homo sapiens) (UniProt P08173); assay: M4-linked GIRK flux change, two-sided – cell-based, HEK293 M4/GIRK, thallium flux, BTC-AM, M4 allosteric agonist project, primary screen (AID 625;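 active = fluorescence slope after compound addition differing from the mean of all tested samples at 99.7% confidence, mostly higher but some lower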;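 also: thallium influx through GIRK channels coupled to M4 in HEK293 cells with BTC-AM dye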); settings: at 10 µM, actives lie on both sides
# Sequence of Muscarinic acetylcholine receptor M4 (Homo sapiens) (P08173 whole entry, looked up): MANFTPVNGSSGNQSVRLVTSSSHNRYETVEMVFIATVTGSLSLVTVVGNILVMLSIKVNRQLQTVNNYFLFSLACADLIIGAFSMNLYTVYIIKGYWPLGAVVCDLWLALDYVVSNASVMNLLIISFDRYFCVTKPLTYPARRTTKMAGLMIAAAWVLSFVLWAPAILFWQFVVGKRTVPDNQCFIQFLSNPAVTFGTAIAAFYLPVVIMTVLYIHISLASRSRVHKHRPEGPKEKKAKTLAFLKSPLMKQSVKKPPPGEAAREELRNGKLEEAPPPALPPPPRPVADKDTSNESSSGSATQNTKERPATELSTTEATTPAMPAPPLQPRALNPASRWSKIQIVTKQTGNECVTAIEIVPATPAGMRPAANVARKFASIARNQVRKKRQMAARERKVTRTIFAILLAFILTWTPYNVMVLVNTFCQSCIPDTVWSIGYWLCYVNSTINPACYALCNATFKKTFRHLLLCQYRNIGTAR
# Summary of the method: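 Material – HEK293 cells with M4 receptor and GIRK channels · Buffer or medium – pH 7.3 thallium assay buffer · Doses – one dose, 10 µM final · Timing – cells overnight at 37 °C, BTC-AM loading 1 h, reads 2 min total · Measured by – kinetic fluorescence with BTC-AM dye · Controls – carbachol and DMSO controls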
# [7] = blockers of RIG-like receptor reporter activation – cell-based, Sendai virus stimulus, luciferase, 10K MLSCN set, TLR/RLR signaling modifier project, primary screen (AID 602276;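 active = inhibition at or above 50% at 10 µM; inactive = inhibition below 50%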;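 also: firefly luciferase from ISG56 promoter only with Renilla not read in this screen; 0% = Sendai virus plus DMSO and 100% = medium plus DMSO without virus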); settings: HEK293 RL24 IRF3 luciferase reporter, at 10 µM, stronger effect = higher value
# [8] = TLR3 IRF3 reporter activation blockers – cell-based, poly I:C stimulus, luciferase, 10K MLSCN set, primary screen (AID 602277); settings: HEK293-TLR3 RL24 IRF3 luciferase reporter, at 10 µM, stronger effect = higher value
Compound,cell count [1],inhibition [1],inhibition of aggregation [2],nuclei count [2] [%],inhibition [3],nuclei count [3] [%],fluorescence slope [4],NADPH fluorescence slope [5],fluorescence slope [6],inhibition [7],inhibition [8]
CC(=O)N1C(=O)c2cccc3cccc(c23)C(=O)N1C(C)=O,776,4.6% (inactive),-3.8% (inactive),93.6,-62.5% (inactive),120,-0.444 (inactive),-2.9e-05 (inactive),0.00473 (inactive),18.6% (inactive),15.3% (inactive)
CN(CC(O)COCc1cccs1)C1CCCCC1 (centres undefined),305,10.6% (inactive),1.5% (inactive),95.2,-5.5% (inactive),105,-0.448 (inactive),-4.5e-05 (inactive),0.00729 (inactive),11.7% (inactive),17.5% (inactive)
O=S(=O)(CCOc1ccccc1)c1nc2ccccc2[nH]1,332,-11.8% (inactive),-12.8% (inactive),99.9,-77.3% (inactive),106,-0.566 (inactive),-9e-05 (inactive),0.00411 (inactive),19.7% (inactive),13.7% (inactive)
COc1ccccc1N1CCN(C(=O)c2ccc3nc(-c4ccco4)c(-c4ccco4)nc3c2)CC1,570,-15.9% (inactive),5.2% (inactive),136,-44.3% (inactive),115,-0.324 (inactive),3.6e-06 (inactive),0.005 (inactive),16.2% (inactive),8.44% (inactive)
CCCOc1nc(N)c(C#N)c(-c2ccccc2F)c1C#N,359,1.2% (inactive),10.7% (inactive),98.5,-22.8% (inactive),99.6,-0.547 (inactive),2.2e-05 (inactive),0.00463 (inactive),9.25% (inactive),14% (inactive)
O=C(Nc1ccc(CN2CCCCC2)cc1)c1ccc2c(c1)OCO2,438,-12.8% (inactive),15.1% (inactive),102,-0.6% (inactive),73.6,-0.473 (inactive),-1.5e-05 (inactive),0.00547 (inactive),-5.51% (inactive),-5.01% (inactive)
CCOC(=O)C1CCCN(C(=O)CNS(=O)(=O)c2ccc(Br)s2)C1 (centres undefined),232,3.3% (inactive),-8.6% (inactive),108,-33.6% (inactive),113,-0.437 (inactive),-5.6e-05 (inactive),0.00599 (inactive),11.6% (inactive),8.54% (inactive)
COCC(=O)N(Cc1nc2ccccc2c(=O)[nH]1)Cc1cccs1,608,-5.4% (inactive),-6.1% (inactive),105,-64.2% (inactive),114,-0.557 (inactive),-3e-05 (inactive),0.00566 (inactive),20.3% (inactive),22.3% (inactive)
N#CC1=C(N)N(c2ccccc2)C2=C(C(=O)CCC2)C1c1cccs1 (centres undefined),610,0% (inactive),3.8% (inactive),108,-53.5% (inactive),98.1,-0.362 (inactive),-4.2e-05 (inactive),0.00595 (inactive),-12.6% (inactive),-9.24% (inactive)
COc1cc(NC(=O)Cc2cccs2)ccc1-n1cnnn1,299,0% (inactive),-26.9% (inactive),100,-50.9% (inactive),112,-0.543 (inactive),-3.6e-05 (inactive),0.00442 (inactive),18.4% (inactive),21.1% (inactive)
c1ccc(Cn2nnnc2C(c2ccccn2)N2CCOCC2)cc1 (centres undefined),485,2.1% (inactive),-13% (inactive),81.4,-85.1% (inactive),116,-0.577 (inactive),-4.9e-05 (inactive),0.00747 (inactive),-6.48% (inactive),2.75% (inactive)
COc1cc(C(=O)N2CCC(c3nc(-c4cccnc4)no3)CC2)cc(OC)c1OC,651,-29.6% (inactive),2.1% (inactive),110,-33.4% (inactive),102,-0.28 (inactive),-1.2e-05 (inactive),0.00617 (inactive),5.18% (inactive),24.5% (inactive)
CCCc1nc2ccccc2c(=O)n1NC(=O)c1c(O)c2cccc3c2n(c1=O)CCC3,554,-15.1% (inactive),-12.2% (inactive),92,-150% (inactive),120,-0.391 (inactive),-0.000105 (inactive),0.00863 (inactive),7.44% (inactive),6.93% (inactive)
COC(=O)Nc1ccc(C)cc1NC(=O)OC,624,-20.8% (inactive),-13.1% (inactive),98.6,16% (inactive),86.5,-0.574 (inactive),2.5e-05 (inactive),0.00692 (inactive),-9.05% (inactive),-6.68% (inactive)
CCC(c1nnc(SCC(=O)NCC2CCCO2)n1Cc1ccccc1)N(C)C (centres undefined),414,-5.7% (inactive),0.8% (inactive),52.5,-136% (inactive),110,-0.508 (inactive),-2.1e-05 (inactive),0.00548 (inactive),21% (inactive),25.8% (inactive)
CN1CCCc2cc(C#N)c(=O)[nH]c21,492,-9.7% (inactive),-0.4% (inactive),108,3.9% (inactive),85,-0.117 (active),1e-05 (inactive),0.00776 (inactive),11.5% (inactive),14% (inactive)
FC(F)(F)c1cc(-c2ccco2)nc(-n2nnc3ccccc32)n1,529,-6.9% (inactive),-8.6% (inactive),109,-12% (inactive),101,-0.562 (inactive),1.3e-05 (inactive),0.00724 (inactive),15.2% (inactive),22.4% (inactive)
CCOC(=O)C1=C(C)NC(SC(C)=O)=NC1c1ccc(OC(C)=O)c(OC)c1 (centres undefined),550,0% (inactive),50% (active),64.7,-10.1% (inactive),101,-0.507 (inactive),-0.000113 (inactive),0.0052 (inactive),1.93% (inactive),1.43% (inactive)
CCOC(=O)C1=C(CC)Nc2ccccc2N=C1NC(=O)Nc1ccccc1OC,485,-12.3% (inactive),7.2% (inactive),116,-15% (inactive),119,-0.593 (inactive),2.9e-06 (inactive),0.00703 (inactive),26.2% (inactive),38.4% (inactive)
COc1cc2c(cc1OC)C(c1cc(OC)c(OC)c(OC)c1)NCC2 (centres undefined),514,1.8% (inactive),10.4% (inactive),104,-28.8% (inactive),102,-0.546 (inactive),-2.1e-05 (inactive),0.00597 (inactive),15.4% (inactive),20.5% (inactive)
O=C(NCCN1CCOCC1)c1ccc2c(c1)N(Cc1ccccc1)C(=O)CS2,773,-9.5% (inactive),-8.5% (inactive),102,20.7% (inactive),105,-0.564 (inactive),2e-05 (inactive),0.00419 (inactive),-1.65% (inactive),8.57% (inactive)
COc1cccc(NC(=O)CN2CCN(c3ccccc3F)CC2)c1,275,-7.3% (inactive),19.4% (inactive),90.1,11.9% (inactive),86.8,-0.526 (inactive),0.000174 (inactive),0.00586 (inactive),17.2% (inactive),10.2% (inactive)
O=C(CSc1nnc(-c2cccnc2)o1)Nc1ccccn1,328,3.2% (inactive),7.3% (inactive),99.4,-60.6% (inactive),131,-0.317 (inactive),5.1e-06 (inactive),0.0082 (inactive),-56.5% (inactive),-126% (inactive)
COC(=O)c1cc(NC(=O)C2CC=CCC2C(=O)O)cc(C(=O)OC)c1 (centres undefined),800,-6.9% (inactive),-7.4% (inactive),108,5.2% (inactive),97.7,-0.536 (inactive),-4.3e-05 (inactive),0.00439 (inactive),9.55% (inactive),7.94% (inactive)
CCOC(=O)N1CCC(O)(c2cc(C)c(C)cc2C)CC1,494,-1.1% (inactive),-15.6% (inactive),93,-16% (inactive),112,-0.316 (inactive),-2.5e-05 (inactive),0.00607 (inactive),16.2% (inactive),-0.7% (inactive)
CCCN1C(=O)SC(CC(=O)Nc2ccc(Br)cc2)C1=O (centres undefined),246,-7.8% (inactive),-2.4% (inactive),96.5,-47.8% (inactive),104,-0.444 (inactive),2.7e-05 (inactive),0.00512 (inactive),-2.25% (inactive),7.35% (inactive)
COC(=O)Cn1cnc2c(nnn2-c2ccc(C)cc2)c1=O,257,8.9% (inactive),-6.9% (inactive),100,-78.1% (inactive),106,-0.287 (inactive),-3.1e-05 (inactive),0.00635 (inactive),-7.22% (inactive),1.35% (inactive)
CCC(=O)Nc1ccc(F)c(Cl)c1,292,1.5% (inactive),7.9% (inactive),108,-76% (inactive),124,-0.538 (inactive),9.9e-07 (inactive),0.0059 (inactive),21.2% (inactive),13.9% (inactive)
CCN(CCNC(=O)C1CCN(S(=O)(=O)CC)CC1)c1ccccc1,446,-14.7% (inactive),5.7% (inactive),86.2,-93.7% (inactive),106,-0.254 (inactive),-2.8e-05 (inactive),0.00662 (inactive),15.8% (inactive),11.8% (inactive)
